Experimental findings from ChEMBL document CHEMBL4229344 (Eur J Med Chem, 2018) are described below.

In general, IC50 refers to the concentration that inhibits the measured activity by half. Low readings indicate inhibition by little substance, high ones a need for much substance.

Series [1] concerns the target Phosphorylase b kinase gamma catalytic chain, liver/testis isoform (Homo sapiens) (UniProt P15735). The experiment in a line: Binding affinity to wild-type human partial length PHKG2 (M1 to W300 residues) expressed in bacterial expression system assessed as residual binding level at 1 uM by Kinomescan method relative to control. In outline: (§1)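 KINOMEscan competition binding against a panel of 468 purified kinases/mutants, compound tested at 1 μM; readout is relative binding activity versus control.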

In series [2] the target is Serine/threonine-protein kinase N2 (Homo sapiens) (UniProt Q16513). Nature of the series: Binding affinity to wild-type human partial length PKN2 (E634 to C984 residues) expressed in bacterial expression system assessed as residual binding level at 1 uM by Kinomescan method relative to control.
Series [3] deals with Myosin light chain kinase family member 4 (Homo sapiens) (UniProt Q86YV6). Nature of the series: Binding affinity to wild-type human partial length MYLK4 (V79 to S380 residues) expressed in bacterial expression system assessed as residual binding level at 1 uM by Kinomescan method relative to control.
The target in series [4] is Wee1-like protein kinase 2 (Homo sapiens) (UniProt P0C1S8). Nature of the series: Binding affinity to wild-type human partial length WEE2 (M204 to K492 residues) expressed in bacterial expression system assessed as residual binding level at 1 uM by Kinomescan method relative to control.
Series [5] concerns Receptor-type tyrosine-protein kinase FLT3 (Homo sapiens), P36888 [R834Q]. Nature of the series: Binding affinity to human partial length FLT3 R834Q mutant (V592 to Y969 residues) expressed in mammalian expression system assessed as residual binding level at 1 uM by Kinomescan method relative to control. The method, boiled down:
(§2)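 Kinome-wide single-concentration binding screen (KINOMEscan) at 1 μM against a panel of 468 purified kinases and mutants. Read-out is relative binding of each kinase compared with control. Selectivity across the panel was summarised as an S(10) score.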

Series [6] addresses Ribosomal protein S6 kinase alpha-6 (Homo sapiens) (UniProt Q9UK32). Nature of the series: Binding affinity to wild-type human partial length C-terminal RSK4 kinase domain 2 (I401 to Y711 residues) expressed in bacterial expression system assessed as residual binding level at 1 uM by Kinomescan method relative to control.
Series [7] has as its target Serine/threonine-protein kinase Sgk1 (Homo sapiens) (UniProt O00141). Nature of the series: Binding affinity to wild-type human partial length SGK (I60 to L431 residues) expressed in mammalian expression system assessed as residual binding level at 1 uM by Kinomescan method relative to control.
The target of series [8] is Receptor-interacting serine/threonine-protein kinase 1 (Homo sapiens) (UniProt Q13546). Nature of the series: Binding affinity to wild-type human partial length RIPK1 (M1 to K305 residues) expressed in bacterial expression system assessed as residual binding level at 1 uM by Kinomescan method relative to control. The method, boiled down:
as §1

Series [9] addresses Casein kinase I isoform epsilon (Homo sapiens) (UniProt P49674). The experiment in a line: Binding affinity to wild-type human full length CSNK1E (M1 to K416 residues) expressed in bacterial expression system assessed as residual binding level at 1 uM by Kinomescan method relative to control. In outline: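 Single-concentration (1 μM) competition-binding screen run by KINOMEscan against a panel of 468 purified kinases and mutants. The read-out is the relative binding activity of the test compound to each kinase.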

The target in series [10] is Maternal embryonic leucine zipper kinase (Homo sapiens) (UniProt Q14680). The experiment in a line: Binding affinity to wild-type human full length MELK (M1 to V651 residues) expressed in bacterial expression system assessed as residual binding level at 1 uM by Kinomescan method relative to control. The method, boiled down: (§3)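 KINOMEscan competition binding against 468 purified kinases/mutants, test compound at 1 µM; residual binding relative to control.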

Series [11] has as its target Mitogen-activated protein kinase kinase kinase kinase 3 (Homo sapiens) (UniProt Q8IVH8). The experiment in a line: Binding affinity to wild-type human partial length MAP4K3 (M1 to D301 residues) expressed in bacterial expression system assessed as residual binding level at 1 uM by Kinomescan method relative to control.
Series [12] concerns Phosphatidylinositol 4,5-bisphosphate 3-kinase catalytic subunit alpha isoform (Homo sapiens), P42336 [E545A]. Nature of the series: Binding affinity to human partial length PIK3CA E545A mutant (R108 to N1068 residues) expressed in mammalian expression system assessed as residual binding level at 1 uM by Kinomescan method relative to control. The method, boiled down:
as §2

Series [13] relates to Phosphatidylinositol 4,5-bisphosphate 3-kinase catalytic subunit alpha isoform (Homo sapiens), P42336 [E545K]. Nature of the series: Binding affinity to human partial length PIK3CA E545K mutant (R108 to N1068 residues) expressed in mammalian expression system assessed as residual binding level at 1 uM by Kinomescan method relative to control. In outline: as §2
For series [14], the target named is Serine/threonine-protein kinase 32C (Homo sapiens) (UniProt Q86UX6). Nature of the series: Binding affinity to wild-type human partial length YANK3 (M68 to G486 residues) expressed in bacterial expression system assessed as residual binding level at 1 uM by Kinomescan method relative to control.
The target of series [15] is Mitogen-activated protein kinase 8 (Homo sapiens) (UniProt P45983). Nature of the series: Binding affinity to wild-type human full length JNK1 (M1 to Q384 residues) expressed in mammalian expression system assessed as residual binding level at 1 uM by Kinomescan method relative to control. The method, boiled down: as §3
In series [16] the target is Mitogen-activated protein kinase kinase kinase 1 (Homo sapiens) (UniProt Q13233). The experiment in a line: Binding affinity to wild-type human partial length MAP3K1 (L1202 to W1512 residues) expressed in mammalian expression system assessed as residual binding level at 1 uM by Kinomescan method relative to control.
The next series deals with Rattus norvegicus. Nature of the series: Apparent volume of distribution in Sprague-Dawley rat at 10 mg/kg, po. To be noted: in vivo. The series is classed as ADME, organism-based.
In series [17] the target is Macrophage colony-stimulating factor 1 receptor (Homo sapiens) (UniProt P07333). Nature of the series: Binding affinity to wild-type human partial length CSF1R (I564 to S939 residues) expressed in bacterial expression system assessed as residual binding level at 1 uM by Kinomescan method relative to control.
Series [18] addresses Serine/threonine-protein kinase DCLK3 (Homo sapiens) (UniProt Q9C098). Nature of the series: Binding affinity to wild-type human partial length DCAMKL3 (E140 to V628 residues) expressed in bacterial expression system assessed as residual binding level at 1 uM by Kinomescan method relative to control. In outline: (§4)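 Kinome-wide competition binding screen against a panel of 468 purified kinases/mutants, with the test compound at a single concentration of 1 μM. Read-out is the relative binding activity of each kinase in the presence of compound.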

Series [19] addresses Mast/stem cell growth factor receptor Kit (Homo sapiens, UniProt P10721). Nature of the series: Inhibition of c-KIT (unknown origin) using poly(4:1 Glu,Tyr) peptide as substrate preincubated for 1 hr followed by addition of ATP and measured after 30 mins by ADP-Glo bioluminescence assay. A general note: In ADP-Glo the light output rises with the ADP produced.
The target in series [20] is Serine/threonine-protein kinase ULK2 (Homo sapiens) (UniProt Q8IYT8). Nature of the series: Binding affinity to wild-type human partial length ULK2 (M1 to S301 residues) expressed in mammalian expression system assessed as residual binding level at 1 uM by Kinomescan method relative to control. The method, boiled down: as §1
Series [21] concerns the target Epithelial discoidin domain-containing receptor 1 (Homo sapiens, UniProt Q08345). The experiment in a line: Binding affinity to wild-type human partial length DDR1 (R565 to V876 residues) expressed in bacterial expression system assessed as residual binding level at 1 uM by Kinomescan method relative to control. The method, boiled down:
as §4

Sequence of Casein kinase I isoform epsilon (Homo sapiens) (P49674 whole entry, looked up, the tested form may be a part, canonical isoform): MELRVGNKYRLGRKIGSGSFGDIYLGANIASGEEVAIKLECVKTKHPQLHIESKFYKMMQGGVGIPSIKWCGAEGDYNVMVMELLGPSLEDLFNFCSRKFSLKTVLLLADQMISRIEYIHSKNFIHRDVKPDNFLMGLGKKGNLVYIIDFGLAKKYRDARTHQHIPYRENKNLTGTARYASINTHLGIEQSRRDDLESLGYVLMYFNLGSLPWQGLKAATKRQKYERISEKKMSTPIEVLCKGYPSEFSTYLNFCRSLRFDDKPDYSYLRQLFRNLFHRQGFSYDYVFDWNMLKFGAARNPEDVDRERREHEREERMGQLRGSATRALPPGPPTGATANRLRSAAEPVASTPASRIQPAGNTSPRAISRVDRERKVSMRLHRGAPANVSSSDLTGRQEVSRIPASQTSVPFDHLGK
Sequence of Serine/threonine-protein kinase N2 (Homo sapiens) (Q16513 whole entry, looked up, the tested form may be a part): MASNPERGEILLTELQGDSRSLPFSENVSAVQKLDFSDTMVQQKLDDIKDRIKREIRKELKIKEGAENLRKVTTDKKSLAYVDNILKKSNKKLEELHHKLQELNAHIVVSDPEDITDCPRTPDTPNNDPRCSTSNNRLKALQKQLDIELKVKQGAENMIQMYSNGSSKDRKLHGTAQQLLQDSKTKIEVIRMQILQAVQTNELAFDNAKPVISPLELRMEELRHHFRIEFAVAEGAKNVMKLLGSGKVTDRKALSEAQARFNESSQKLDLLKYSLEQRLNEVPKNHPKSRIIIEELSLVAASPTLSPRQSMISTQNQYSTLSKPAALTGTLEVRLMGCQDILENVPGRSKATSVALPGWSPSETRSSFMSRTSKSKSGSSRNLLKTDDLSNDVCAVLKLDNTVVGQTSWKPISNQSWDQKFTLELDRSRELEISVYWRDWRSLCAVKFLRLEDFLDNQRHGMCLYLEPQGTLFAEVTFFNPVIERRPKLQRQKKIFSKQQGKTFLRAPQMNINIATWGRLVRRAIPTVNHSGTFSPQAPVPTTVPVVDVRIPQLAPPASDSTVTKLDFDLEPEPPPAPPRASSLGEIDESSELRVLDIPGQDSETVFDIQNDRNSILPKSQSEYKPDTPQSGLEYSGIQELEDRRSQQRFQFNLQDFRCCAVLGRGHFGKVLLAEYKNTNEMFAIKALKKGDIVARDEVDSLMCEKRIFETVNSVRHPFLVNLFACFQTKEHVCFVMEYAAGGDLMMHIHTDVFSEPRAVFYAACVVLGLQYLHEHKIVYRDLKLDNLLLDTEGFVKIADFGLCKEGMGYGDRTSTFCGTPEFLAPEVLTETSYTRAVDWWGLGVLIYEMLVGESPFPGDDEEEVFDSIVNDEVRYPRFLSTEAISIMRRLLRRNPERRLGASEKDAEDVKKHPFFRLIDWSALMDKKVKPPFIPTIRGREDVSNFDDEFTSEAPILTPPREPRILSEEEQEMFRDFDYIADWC
Sequence of Mitogen-activated protein kinase 8 (Homo sapiens) (P45983 whole entry, the tested form may be a part): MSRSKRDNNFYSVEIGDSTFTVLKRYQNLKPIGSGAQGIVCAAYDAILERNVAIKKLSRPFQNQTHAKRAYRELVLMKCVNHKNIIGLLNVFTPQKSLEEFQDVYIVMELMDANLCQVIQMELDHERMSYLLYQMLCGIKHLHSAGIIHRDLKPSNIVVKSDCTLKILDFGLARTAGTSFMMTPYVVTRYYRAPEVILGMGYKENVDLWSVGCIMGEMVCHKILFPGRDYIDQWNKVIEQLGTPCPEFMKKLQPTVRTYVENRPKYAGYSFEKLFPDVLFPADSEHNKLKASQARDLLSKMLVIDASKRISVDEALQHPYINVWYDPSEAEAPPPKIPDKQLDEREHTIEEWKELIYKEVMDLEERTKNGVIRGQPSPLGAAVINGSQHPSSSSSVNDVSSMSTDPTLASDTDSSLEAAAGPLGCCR
Sequence of Macrophage colony-stimulating factor 1 receptor (Homo sapiens) (P07333 whole entry, the tested form may be a part): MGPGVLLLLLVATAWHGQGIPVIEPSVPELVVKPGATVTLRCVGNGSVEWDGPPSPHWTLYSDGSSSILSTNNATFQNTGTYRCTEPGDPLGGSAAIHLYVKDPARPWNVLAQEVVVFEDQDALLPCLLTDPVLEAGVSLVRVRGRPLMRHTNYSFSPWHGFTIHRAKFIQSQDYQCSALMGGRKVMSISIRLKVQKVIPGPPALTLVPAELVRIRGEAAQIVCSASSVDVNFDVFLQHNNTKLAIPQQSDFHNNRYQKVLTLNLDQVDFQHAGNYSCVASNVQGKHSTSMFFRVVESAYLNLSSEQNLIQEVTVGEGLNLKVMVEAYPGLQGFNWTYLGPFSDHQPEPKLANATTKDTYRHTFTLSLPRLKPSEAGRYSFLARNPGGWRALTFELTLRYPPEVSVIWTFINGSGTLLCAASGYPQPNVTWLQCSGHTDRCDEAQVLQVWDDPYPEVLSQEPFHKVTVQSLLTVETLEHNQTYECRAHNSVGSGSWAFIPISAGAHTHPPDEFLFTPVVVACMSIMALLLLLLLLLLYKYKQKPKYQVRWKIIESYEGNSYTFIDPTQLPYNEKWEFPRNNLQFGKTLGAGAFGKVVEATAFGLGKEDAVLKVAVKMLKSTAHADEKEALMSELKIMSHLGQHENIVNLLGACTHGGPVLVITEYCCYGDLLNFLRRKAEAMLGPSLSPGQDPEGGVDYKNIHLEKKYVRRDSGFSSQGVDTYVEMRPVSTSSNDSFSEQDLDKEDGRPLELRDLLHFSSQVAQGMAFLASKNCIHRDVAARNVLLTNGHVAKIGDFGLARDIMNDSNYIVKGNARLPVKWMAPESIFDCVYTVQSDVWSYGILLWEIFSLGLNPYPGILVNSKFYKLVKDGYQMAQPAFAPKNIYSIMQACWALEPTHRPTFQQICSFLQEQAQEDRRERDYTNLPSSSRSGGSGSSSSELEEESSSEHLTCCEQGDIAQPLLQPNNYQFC
Sequence of Mast/stem cell growth factor receptor Kit (P10721 whole entry, the tested form may be a part): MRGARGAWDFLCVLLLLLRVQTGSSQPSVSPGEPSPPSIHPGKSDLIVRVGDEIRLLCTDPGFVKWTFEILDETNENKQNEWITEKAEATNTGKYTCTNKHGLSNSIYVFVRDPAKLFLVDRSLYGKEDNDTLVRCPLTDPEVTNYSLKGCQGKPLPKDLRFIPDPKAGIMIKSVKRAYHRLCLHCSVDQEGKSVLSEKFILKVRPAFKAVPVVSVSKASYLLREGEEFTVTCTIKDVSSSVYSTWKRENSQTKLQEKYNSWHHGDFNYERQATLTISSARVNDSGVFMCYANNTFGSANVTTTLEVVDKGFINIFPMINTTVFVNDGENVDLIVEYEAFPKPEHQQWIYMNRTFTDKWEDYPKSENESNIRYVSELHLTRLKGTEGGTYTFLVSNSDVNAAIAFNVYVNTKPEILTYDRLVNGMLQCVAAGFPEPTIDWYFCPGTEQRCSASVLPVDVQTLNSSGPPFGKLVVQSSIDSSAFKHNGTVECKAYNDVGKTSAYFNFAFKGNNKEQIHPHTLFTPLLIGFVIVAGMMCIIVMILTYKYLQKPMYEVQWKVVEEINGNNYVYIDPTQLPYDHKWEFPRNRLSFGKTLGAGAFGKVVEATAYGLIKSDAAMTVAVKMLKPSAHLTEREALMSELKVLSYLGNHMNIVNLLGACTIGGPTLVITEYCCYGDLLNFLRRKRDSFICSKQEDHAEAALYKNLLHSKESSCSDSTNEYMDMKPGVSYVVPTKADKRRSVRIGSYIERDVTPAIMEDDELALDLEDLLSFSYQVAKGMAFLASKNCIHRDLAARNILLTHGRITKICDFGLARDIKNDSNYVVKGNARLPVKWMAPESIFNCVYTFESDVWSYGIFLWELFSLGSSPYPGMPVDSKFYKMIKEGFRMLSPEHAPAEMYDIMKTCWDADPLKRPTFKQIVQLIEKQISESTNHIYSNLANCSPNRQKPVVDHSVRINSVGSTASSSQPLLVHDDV
Sequence of Wee1-like protein kinase 2 (Homo sapiens) (P0C1S8 whole entry, looked up, the tested form may be a part): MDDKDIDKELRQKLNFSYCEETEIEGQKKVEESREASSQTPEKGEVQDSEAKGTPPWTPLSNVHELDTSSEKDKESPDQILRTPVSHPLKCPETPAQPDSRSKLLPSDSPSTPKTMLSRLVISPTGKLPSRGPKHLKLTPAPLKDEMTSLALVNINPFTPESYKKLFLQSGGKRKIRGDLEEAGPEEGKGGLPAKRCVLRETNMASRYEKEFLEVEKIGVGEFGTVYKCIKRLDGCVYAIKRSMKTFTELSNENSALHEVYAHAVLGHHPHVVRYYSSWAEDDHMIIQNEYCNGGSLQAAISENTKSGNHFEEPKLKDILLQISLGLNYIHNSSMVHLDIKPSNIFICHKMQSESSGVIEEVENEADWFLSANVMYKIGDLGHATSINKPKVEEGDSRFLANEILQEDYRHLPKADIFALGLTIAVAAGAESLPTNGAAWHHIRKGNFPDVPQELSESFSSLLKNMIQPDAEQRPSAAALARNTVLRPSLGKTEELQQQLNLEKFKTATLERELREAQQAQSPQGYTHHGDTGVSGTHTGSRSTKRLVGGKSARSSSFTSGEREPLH
Sequence of Receptor-interacting serine/threonine-protein kinase 1 (Homo sapiens) (Q13546 whole entry, the tested form may be a part): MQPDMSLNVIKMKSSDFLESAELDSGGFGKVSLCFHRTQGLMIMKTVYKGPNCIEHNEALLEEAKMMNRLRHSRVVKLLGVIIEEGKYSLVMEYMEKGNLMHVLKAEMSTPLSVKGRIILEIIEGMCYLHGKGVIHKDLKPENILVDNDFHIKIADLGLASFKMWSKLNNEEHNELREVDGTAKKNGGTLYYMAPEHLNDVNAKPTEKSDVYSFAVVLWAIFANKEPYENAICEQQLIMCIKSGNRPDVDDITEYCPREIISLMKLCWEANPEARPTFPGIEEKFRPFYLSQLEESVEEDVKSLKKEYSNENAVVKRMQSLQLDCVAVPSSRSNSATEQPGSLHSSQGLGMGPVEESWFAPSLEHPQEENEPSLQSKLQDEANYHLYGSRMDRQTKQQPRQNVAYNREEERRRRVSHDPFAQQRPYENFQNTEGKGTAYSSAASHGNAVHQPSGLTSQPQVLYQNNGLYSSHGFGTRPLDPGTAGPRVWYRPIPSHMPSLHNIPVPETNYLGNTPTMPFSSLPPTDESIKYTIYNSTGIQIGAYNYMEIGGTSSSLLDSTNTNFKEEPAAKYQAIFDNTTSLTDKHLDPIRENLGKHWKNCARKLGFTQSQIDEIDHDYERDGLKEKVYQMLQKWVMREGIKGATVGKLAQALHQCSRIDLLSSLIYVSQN

Regarding `Cc1ccc(NC(=O)c2ccc(CN(CCN(C)C)C(=O)c3cccnc3)cc2)cc1Nc1nccc(-c2cccnc2)n1`, the Activity stood at 89% in [1]; 96% in series [2]; 76% in series [3]; 96% in series [4]; 90% in series [5]; 100% in [6]. Moreover, the Activity turned out to be 100% in series [7]; 89% in [8]; 97% in series [9]; 84% in series [10]; 93% in series [11]; 63% in series [12]. The Activity in [13] was 87%; in [14] it was 96%; in series [15] it was 36%; in series [16] it was 88%; in series [17], 10%; in [18], 89%. Also, the Activity came out at 84% in [20] and 3.9% in series [21]. In addition, the Vz with Rattus norvegicus was 256.181 L/kg. Besides, the IC50 in series [19] was greater than 10 µM.
